Assay results taken from ChEMBL document CHEMBL3108697, “Design of an amide N-glycoside derivative of β-glucogallin: a stable, potent, and specific inhibitor of aldose reductase” (J Med Chem, 2014).
Activity calls are given as the source filed them. The calls are words filed in the database; no cut-off is given here.

Columns and labels:
[1] = molecular target: T1, Aldo-keto reductase family 1 member B1 (Homo sapiens, UniProt P15121); assay: Inhibition of human recombinant AKR1B1 expressed in Escherichia coli using DL-glyceraldehyde as substrate after 5 mins by spectrophotometry
How it was run: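 Enzyme inhibition was tested with recombinant human AKR1B1, using the natural substrate glyceraldehyde.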

[2] = Drug degradation in aqueous sulfuric acid solution at 250 uM at pH 0.33 at 80 degC after 30 mins by HPLC analysis; format: physicochemical; settings: buffer, pH 0.33, 0.5 h
How it was run: (§1)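 Compound kept in aqueous sulfuric acid (pH = 0.33) with heating at 80 °C. Intact compound remaining was quantified by HPLC against calibration curves.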

[3] = Drug degradation in aqueous sulfuric acid solution at 250 uM at pH 0.33 at 80 degC after 15 mins by HPLC analysis; format: physicochemical; settings: read-out: Drug degradation; how it was run: as §1
[4] = molecular target: Aldo-keto reductase family 1 member B1 (Mus musculus) (UniProt P45376); assay: Inhibition of AKR1B1 in mouse RAW264.7 cells assessed as inhibition of sorbitol accumulation at 50 uM after 24 hrs by colorimetric assay; format: cell-based
How it was run: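 Raw264.7 murine macrophages were incubated with compound for 24 h, then harvested. Intracellular sorbitol accumulation served as the read-out of AKR1B1 activity.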

[5] = molecular target: T2, Aldo-keto reductase family 1 member A1 (Homo sapiens) (UniProt P14550); assay: Inhibition of AKR1A1 (unknown origin) using DL-glyceraldehyde as substrate at 15 uM after 5 mins by spectrophotometry
T2 sequence (whole entry): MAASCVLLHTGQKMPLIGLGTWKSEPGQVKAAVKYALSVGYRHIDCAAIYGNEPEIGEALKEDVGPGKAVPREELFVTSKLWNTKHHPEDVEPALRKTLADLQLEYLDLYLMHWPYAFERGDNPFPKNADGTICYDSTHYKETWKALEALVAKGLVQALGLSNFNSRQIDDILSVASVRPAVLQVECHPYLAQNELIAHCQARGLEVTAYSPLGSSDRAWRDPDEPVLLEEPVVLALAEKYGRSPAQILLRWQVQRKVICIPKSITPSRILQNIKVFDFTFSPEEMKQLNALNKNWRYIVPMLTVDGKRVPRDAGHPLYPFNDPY

[6] = molecular target: Aldo-keto reductase family 1 member B10 (Homo sapiens) (UniProt O60218); assay: Inhibition of AKR1B10 (unknown origin) using DL-glyceraldehyde as substrate at 15 uM after 5 mins by spectrophotometry
Aldo-keto reductase family 1 member B10 (Homo sapiens), sequence (O60218 whole entry, looked up): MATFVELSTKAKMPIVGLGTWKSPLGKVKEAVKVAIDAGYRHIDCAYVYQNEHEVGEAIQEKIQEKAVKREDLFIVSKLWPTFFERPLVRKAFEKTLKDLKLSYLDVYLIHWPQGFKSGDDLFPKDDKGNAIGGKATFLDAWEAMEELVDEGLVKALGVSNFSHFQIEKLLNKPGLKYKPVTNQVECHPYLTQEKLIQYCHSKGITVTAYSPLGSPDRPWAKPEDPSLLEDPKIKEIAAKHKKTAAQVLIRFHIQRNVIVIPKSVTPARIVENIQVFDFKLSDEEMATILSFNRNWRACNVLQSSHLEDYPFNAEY

[7] = molecular target: T1, Aldo-keto reductase family 1 member B1; assay: Inhibition of human AKR1B1 expressing in PAR40 C57BL6 mouse lens assessed as inhibition of glucose-induced sorbitol accumulation at 25 to 50 uM after 72 hrs by colorimetric assay; settings: Lens of camera-type eye
How it was run: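 Lenses were taken from transgenic mice overexpressing human AKR1B1, and from wild-type mice. They were cultured ex vivo with 27.5 mM glucose and given vehicle (H₂O) or compound at 25 and 50 μM for 72 h. Sorbitol accumulation was measured.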

[8] = Stability of the compound in aqueous sulfuric acid solution assessed as compound remaining at 250 uM at pH 0.33 at 80 degC after 6 days by HPLC analysis; format: physicochemical; settings: read-out: Stability; how it was run: as §1

## OC[C@H]1O[C@@H](n2cc(-c3cc(O)c(O)c(O)c3)nn2)[C@H](O)[C@@H](O)[C@@H]1O
[1]
  inhibition: inactive

## O=C(Cc1cc(O)c(O)c(O)c1)N[C@@H]1O[C@H](CO)[C@@H](O)[C@H](O)[C@H]1O
[1]
  inhibition: inactive

## OC[C@H]1O[C@@H](OCCCc2cc(O)c(O)c(O)c2)[C@H](O)[C@@H](O)[C@@H]1O
[1]
  inhibition: inactive

## OC[C@H]1O[C@@H](OCCc2cc(O)c(O)c(O)c2)[C@H](O)[C@@H](O)[C@@H]1O
[1]
  inhibition: inactive

## OC[C@H]1O[C@@H](OCc2cn(Cc3cc(O)c(O)c(O)c3)nn2)[C@H](O)[C@@H](O)[C@@H]1O
[1]
  inhibition: inactive

## O=C(O[C@@H]1O[C@H](CO)[C@@H](O)[C@H](O)[C@H]1O)c1cc(O)c(O)c(O)c1
[1]
  IC50: 8 µM
[2]
  Stability: Unstable
[3]
  degraded at 0.25 h, 250 µM: 76%
[4]
  inhibition: 50%
[5]
  inhibition: inactive
[6]
  inhibition: inactive
[7]
  inhibition: 74%

## O=C(N[C@@H]1O[C@H](CO)[C@@H](O)[C@H](O)[C@H]1O)c1cc(O)c(O)c(O)c1
[1]
  IC50: 9 µM
[4]
  inhibition: 50%
[8]
  remaining at 144 h, 250 µM: 96%
[5]
  inhibition: inactive
[6]
  inhibition: inactive
[7]
  inhibition: 80%
